The results in this text go back to ChEMBL document CHEMBL3593221, “Design, synthesis and preliminary biological evaluation of indoline-2,3-dione derivatives as novel HDAC inhibitors” (Bioorg Med Chem, 2015).

The target of test [1] is Histone deacetylase (HDAC1 and HDAC2) (Homo sapiens, UniProt Q13547+Q92769). Description: Inhibition of HDAC1/2 in human HeLa cell nuclear extract using Boc-Lys (acetyl)-AMC as substrate preincubated for 30 mins before substrate addition measured after 20 mins by UV-vis spectrophotometer analysis. The format is cell-based.
In test [2] the test system is K562. The test is described as follows: Antiproliferative activity against human K562 cells after 48 hrs by MTT assay. The format is functional, cell-based. The conditions noted are these: K562, 48 h. Background: Formazan colour is commonly taken as a measure of viable cells.
Test [3] can be described thus: Antiproliferative activity against human 3AO cells after 48 hrs by MTT assay. Type of test: functional, cell-based.
In test [4] the test system is HeLa. The test is described as follows: Antiproliferative activity against human HeLa cells after 48 hrs by MTT assay. The format is functional, cell-based.
Test [5] deals with HCT-116. Description: Antiproliferative activity against human HCT116 cells after 48 hrs by MTT assay. Type of test: functional, cell-based. The conditions noted are these: HCT-116, 48 h.
Test [6] deals with U-937. Description: Antiproliferative activity against human U937 cells after 48 hrs by MTT assay. Type of test: functional, cell-based. The conditions noted are these: U-937, 48 h.
The test system of test [7] is HEL. Description: Antiproliferative activity against human HEL cells after 48 hrs by MTT assay. Type of test: functional, cell-based.
In test [8] the test system is MDA-MB-231. Description: Antiproliferative activity against human MDA-MB-231 cells after 48 hrs by MTT assay. Type of test: functional, cell-based. The conditions noted are these: MDA-MB-231, 48 h.
The nature of test [9]: Antiproliferative activity against human KG1 cells after 48 hrs by MTT assay. Type of test: functional, cell-based. The conditions noted are these: KG-1, 48 h.
Test [10] has as its system PC-3. The test is described as follows: Antiproliferative activity against human PC3 cells after 48 hrs by MTT assay. The conditions noted are these: PC-3, 48 h. The format is functional, cell-based.
A short description of test [11]: Antiproliferative activity against human ES2 cells after 48 hrs by MTT assay. Type of test: functional, cell-based. The note with it: ES-2, 48 h.
Test [12] in a line: Antiproliferative activity against human H7402 cells after 48 hrs by MTT assay. The note with it: H7402, 48 h. The format is functional, cell-based. In short, it runs like this: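 Cells kept in RPMI1640 with 10% FBS at 37 °C, 5% CO2. Seeded 5000 per well and allowed at least 4 h to settle, then exposed to a range of compound concentrations for 48 h. 1% MTT solution added for 4 h, formazan dissolved in DMSO over 15 min, OD read at 570 nm. Values are the mean of three experiments.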

The subject of test [13] is MCF7. Description: Antiproliferative activity against human MCF7 cells after 48 hrs by MTT assay. Type of test: functional, cell-based. The note with it: MCF7, 48 h.

The IC50 is the concentration that gives 50% inhibition. Consider `O=C(CNC(=O)CN1C(=O)C2(OCCO2)c2cc(Br)ccc21)NO`, for which the IC50 in [1] was > 50 µM.
In turn, `O=C(CCCNC(=O)CN1C(=O)C2(OCCO2)c2cc(Br)ccc21)NO` returned a half-inhibitory concentration (IC50) in test [1] of 0.92 µM.
In test [1], `O=C(CCCCCNC(=O)CN1C(=O)C2(OCCO2)c2cc(Br)ccc21)NO` came in with an IC50 of 0.67 µM.
On the same count and under the same terms, the value for `O=C(/C=C/c1ccc(NC(=O)CN2C(=O)C3(OCCO3)c3cc(Br)ccc32)cc1)NO` was 0.22 µM; that for `O=C(CN1C(=O)C2(OCCO2)c2cc(F)ccc21)Nc1ccc(C(=O)NO)cc1` was 0.19 µM.
The same measure, in the same setting: the value for `O=C(CN1C(=O)C2(OCCO2)c2cc(Cl)ccc21)Nc1ccc(C(=O)NO)cc1` was 0.37 µM; that for `O=C(CN1C(=O)C2(OCCO2)c2cc(Br)ccc21)Nc1ccc(C(=O)NO)cc1` was 0.12 µM; that for `O=C(CN1C(=O)C2(OCCO2)c2ccccc21)Nc1ccc(C(=O)NO)cc1` was 0.31 µM.
Still for that read-out and setting: the value for `Cc1ccc2c(c1)C1(OCCO1)C(=O)N2CC(=O)Nc1ccc(C(=O)NO)cc1` was 0.28 µM.
`O=C(CN1C(=O)C2(OCCO2)c2cc([N+](=O)[O-])ccc21)Nc1ccc(C(=O)NO)cc1`: the IC50 in [1] is > 50 µM.
Take `O=C(CN1C(=O)C2(OCCCO2)c2cc(Cl)ccc21)Nc1ccc(C(=O)NO)cc1`: the IC50 in test [2] stood at 5.32 µM; in [3], 12.3 µM; in test [4], 11.3 µM; in [1], 0.0344 µM; in test [5], 41.9 µM; in test [6] it was 2.09 µM. The IC50 stood at 1.25 µM in test [7]; 57.1 µM in test [8]; 9.19 µM in [9]; 21.9 µM in test [10]; 10.1 µM in test [11]; 4.64 µM in test [12]. The compound also came in with an IC50 in [13] of 28.4 µM.
In the case of `O=C(CN1C(=O)C2(OCCCCO2)c2cc(Cl)ccc21)Nc1ccc(C(=O)NO)cc1`, the IC50 worked out at 7.23 µM in test [2]; 23.6 µM in test [3]; 36.1 µM in [4]; 0.0373 µM in [1]; 42.4 µM in [5]; 1.49 µM in test [6]. Moreover, the IC50 in [7] was determined as 1.29 µM; in test [8] it was 36.4 µM; in test [9], 10.1 µM; in test [10] it was 11.6 µM; in [11], 25.3 µM; in test [12] it was 5.34 µM. This compound also displayed an IC50 in test [13] of 25 µM.
Take `O=C(CN1C(=O)C2(OCCCO2)c2cc(Br)ccc21)Nc1ccc(C(=O)NO)cc1`: the half-inhibitory concentration (IC50) in test [2] was found to be 1.94 µM; in test [3], 18.3 µM; in test [4], 12.1 µM; in [1], 0.013 µM; in [5], 60.1 µM; in [6], 0.4 µM. Further, the concentration for half-maximal inhibition (IC50) came to 0.56 µM in test [7]; 44.7 µM in test [8]; 5.4 µM in test [9]; 11 µM in test [10]; 16.1 µM in test [11]; 1.37 µM in test [12]. This compound also yielded an IC50 in test [13] of 8.58 µM.
In the case of `O=C(CN1C(=O)C2(OCCCCO2)c2cc(Br)ccc21)Nc1ccc(C(=O)NO)cc1`, the IC50 was 3.91 µM in [2]; 27.2 µM in test [3]; > 50 µM in test [4]; 0.0216 µM in test [1]; 80.2 µM in test [5]; 0.66 µM in [6]. Further, the IC50 in test [7] amounted to 0.64 µM; in [8], 24.1 µM; in [9], 5.49 µM; in test [10], 17.7 µM; in test [11], 3.6 µM; in test [12], 0.75 µM. Also, in [13], the IC50 amounted to 6.13 µM.
For `O=C(CCCN1C(=O)C2(OCCCO2)c2cc(Br)ccc21)Nc1ccc(C(=O)NO)cc1`, the IC50 stood at 0.39 µM in test [2]; 21.4 µM in test [3]; 22.2 µM in test [4]; 0.0194 µM in [1]; 1.1 µM in test [5]; 0.22 µM in test [6]. For the same compound, the IC50 in test [7] turned out to be 0.34 µM; in test [8], 126 µM; in [9], 0.42 µM; in [10] it was 7.93 µM; in test [11] it was 6.02 µM; in test [12], 0.58 µM. Moreover, half-maximal inhibition in test [13] (IC50) was put at 13.7 µM.
On to `COC(=O)c1ccc(NC(=O)CN2C(=O)C3(OCCCO3)c3cc(Br)ccc32)cc1`, for which, in test [1], the IC50 is > 50 µM.
Still for that read-out and setting: the value for `O=C(CN1C(=O)C2(OCCCO2)c2cc(Br)ccc21)Nc1ccc(C(=O)O)cc1` was > 50 µM.
In the case of `Nc1ccccc1NC(=O)c1ccc(NC(=O)CN2C(=O)C3(OCCCO3)c3cc(Br)ccc32)cc1`, the IC50 worked out at 0.44 µM in test [2]; 9.71 µM in test [3]; 26.6 µM in test [4]; 0.31 µM in test [1]; 0.64 µM in test [5]; 1.08 µM in [6]. The IC50 in test [8] came to 82.7 µM; in test [9] it was 5.92 µM; in [10] it was 4.43 µM; in [11], 6.49 µM; in test [12], 1.95 µM; in test [13] it was 5.23 µM.
